Experimental data from paper PMC2861480 (Molecular bioSystems, 2009).

Assays:
GSK3β = GSK3β (Homo sapiens, UniProt P49841); experiment: Kinase profiling; format: biochemical, mammalian; settings: 5 μM 3F8 in 1% DMSO; panel of 22 kinases
zebrafish embryos = settings: for CE (effective concentration to cause no-eyes phenotype): zebrafish embryos
[1] = test system: β-catenin–TCF activity in 293T cells; experiment: In vitro β-catenin–TCF assay; format: cell-based; settings: 4 μM 3F8 added to the medium, 18 h
In short: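 293T cells in 24-well plates were transfected with 200 ng superTOPflash reporter plasmid plus 20 ng Renilla luciferase (RLTK) control plasmid. Test compound was added 24 h after transfection and left for 18 h. Cell extracts were assayed sequentially for firefly and Renilla luciferase in a dual-luciferase system, and firefly readings were normalized to Renilla.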

GSK3β, sequence (P49841 whole entry): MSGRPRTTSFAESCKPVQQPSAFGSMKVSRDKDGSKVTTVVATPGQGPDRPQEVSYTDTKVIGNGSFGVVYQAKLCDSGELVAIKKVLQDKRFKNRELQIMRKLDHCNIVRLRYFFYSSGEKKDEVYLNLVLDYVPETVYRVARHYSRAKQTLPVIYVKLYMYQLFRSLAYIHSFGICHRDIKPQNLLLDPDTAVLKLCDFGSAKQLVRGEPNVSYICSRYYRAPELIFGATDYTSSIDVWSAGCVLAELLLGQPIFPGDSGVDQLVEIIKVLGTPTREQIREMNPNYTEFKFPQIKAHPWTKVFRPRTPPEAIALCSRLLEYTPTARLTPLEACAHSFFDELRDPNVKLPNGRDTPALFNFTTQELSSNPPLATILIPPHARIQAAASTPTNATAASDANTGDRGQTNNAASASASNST

inhibition of GSK3β activity (GSK3β) | SMILES | no-eyes embryos that developed a forebrain and eyes after removal of compound (zebrafish embryos; 2 days of treatment, washed out, scored by 5 dpf) | concentration giving no-eyes phenotype in all embryos (zebrafish embryos; treated at the 2-cell stage) | concentration required for effect on brain development (zebrafish embryos; treated at the 2-somite stage (after gastrulation), no effect at highest dose) | concentration required for no-eyes phenotype (zebrafish embryos; treated at the shield stage) | CE (effective concentration to cause no-eyes phenotype) (zebrafish embryos) | luciferase read out increase (superTOPflash) [1]
91% | CCc1nc2c(c3cc(OC)c(OC)cc13)C(=O)NC2=O [3F8, 5-ethyl-7,8-dimethoxy-1H-pyrrolo[3,4-c]-isoquinoline-1,3-(2H)-dione] | 22% | 3.75 µM | > 75 µM | 11.25 µM | 7.5 µM | approximately 15 fold
– | COC(=O)c1ccc[cH-]1.O=C1NC(=O)c2c1c1cccnc1c1[n-]c3c(Br)cc(O)cc3c21.[CH+]=O.[Ru] [GSK-3 inhibitor XV, reference compound] | – | – | – | – | 1 µM | –
